A selection: hits, their analogues and other compounds. The true share with any hit is near 1.1%.
LANA DNA inh = KSHV C-LANA DNA binding inhibition; MBP-C-LANA/FAM-LBS DNA binding, fluorescence polarization; inhibition, % at 9 µM; hit rate 0.078% among 340,000; AID 504423;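 active means highest replicate inhibition at or above 60% at 9 µM, even if other replicates fall short; inactive means all replicates below 60% inhibition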;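 further: 0% = neutral control wells and 100% = 4 µM acridine orange control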
CAL PDZ FP-1 = blocks peptide binding to the human CAL PDZ domain; purified CAL PDZ, TMR-peptide fluorescence polarization, 1 h; inhibition, % at 24.9 µM; hit rate 0.92% among 300,000;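 active means mean inhibition of at least 30% with at least half of replicates also reaching 30%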;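 further: 0% = DMSO neutral control and 100% = excess unlabeled competitor peptide PRC23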
miR-122 sensor = inhibitors of miR-122 in Huh7 cells | activation (reporter increase), % at 12.5 µM | hit rate 0.3% among 340,000 | Huh7 miR-122 Renilla luciferase sensor, 48 h; neutral wells = 0, positive control = 100 | AID 602342;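 active means mean replicate activation score at least 90 and every replicate individually at or above 90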;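 further: higher luciferase means less miR-122 activity so hits act as miR-122 inhibitors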
Keap1 Nrf2 FP = inhibitors of human Keap1-Nrf2 protein-protein interaction. Q14145. Keap1 Kelch-Nrf2 peptide fluorescence polarization, 1536-well. inhibition, % at 9.4 µM. hit rate 0.15% among 340,000. AID 504523; in the data active means inhibition above about 12%;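 further: human Keap1 Kelch domain with fluorescein labeled Nrf2 9mer peptide probe; 0% = neutral control wells and 100% = peptide positive control; higher means more block of Keap1 binding to Nrf2 peptide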
Target sequence (Q14145 whole entry, looked up, the tested form may be a part): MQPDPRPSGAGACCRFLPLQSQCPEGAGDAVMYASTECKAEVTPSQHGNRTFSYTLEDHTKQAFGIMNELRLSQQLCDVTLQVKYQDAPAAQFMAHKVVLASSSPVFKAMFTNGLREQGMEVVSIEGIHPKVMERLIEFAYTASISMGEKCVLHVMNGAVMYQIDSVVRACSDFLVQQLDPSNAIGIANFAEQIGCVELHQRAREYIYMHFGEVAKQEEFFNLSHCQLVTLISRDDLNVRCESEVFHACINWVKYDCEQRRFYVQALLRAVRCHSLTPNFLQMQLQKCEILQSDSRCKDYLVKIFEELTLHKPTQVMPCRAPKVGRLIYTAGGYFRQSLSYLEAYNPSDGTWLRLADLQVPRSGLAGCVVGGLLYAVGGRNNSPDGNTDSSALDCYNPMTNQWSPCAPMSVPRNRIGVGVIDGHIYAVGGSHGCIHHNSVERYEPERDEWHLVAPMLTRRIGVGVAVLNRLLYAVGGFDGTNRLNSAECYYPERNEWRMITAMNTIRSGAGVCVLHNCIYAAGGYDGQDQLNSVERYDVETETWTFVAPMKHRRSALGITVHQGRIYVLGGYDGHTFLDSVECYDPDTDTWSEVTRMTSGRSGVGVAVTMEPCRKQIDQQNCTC
CAL PDZ FP-2 = human CAL PDZ-peptide interaction inhibition; Q9HD26; AID 504414; purified CAL PDZ, TMR-peptide fluorescence polarization, 1 h; hit rate 0.02% among 330,000; inhibition, % at 20 µM;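 active means highest replicate inhibition of at least 40%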;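 further: plate controls were DMSO neutral control wells for no effect and unlabeled competitor peptide control wells for full effect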
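Read-out basis: mP drop reported as inhibition | Assay system: Tagged CAL PDZ protein CerCALP, purified | Benchmarks: Unlabelled peptide for full inhibition, DMSO wells as neutral | Schedule: 1 h incubation at room temperature before polarization reading | Buffer or medium: Sodium phosphate/NaCl buffer pH 7.4 with TCEP, IgG, Thesit | Doses: Single point, 20 µM | Measured by: Fluorescence polarization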
The depositor's hits bear a star; x = no result shown; [ ] = dose if it differs, or a comment.

SMILES	LANA DNA inh	CAL PDZ FP-1	miR-122 sensor	Keap1 Nrf2 FP	CAL PDZ FP-2
CO[C@@H]1CN(C)C(=O)c2cc(NS(C)(=O)=O)ccc2OC[C@H](C)N(Cc2ccccc2)C[C@@H]1C	x	x	26[16.7 µM]	x	x
CO[C@H]1CN(C)C(=O)c2ccc(NC(=O)Nc3ccc(Cl)cc3)cc2OC[C@@H](C)NC[C@@H]1C	x	x	-10[16.7 µM]	x	x
CCn1ncc(Br)c1C(=O)Nc1ccc2c(c1)OCCO2	1	0	x	-1	0
CCCNC(=O)NC[C@@H]1[C@@H](c2ccc(C3=CCCC3)cc2)[C@H](CO)N1C(=O)CC	x	x	343*[16.7 µM]	x	x
O=C(C[C@@H]1CC[C@H]2[C@@H](COC[C@H](O)CN2Cc2cccc(Cl)c2)O1)NCC1CCCCC1	x	x	-8[16.7 µM]	x	x
c1ccc(-n2ncc3c(NCCN4CCOCC4)ncnc32)cc1	-2	-2	1	2	0
CCc1ccccc1N(CC(=O)NCCc1ccccc1)C(=O)CCC(=O)Nc1ccccn1	-1	65*	-7	4	0
CCN1C(=O)CS/C1=N\S(=O)(=O)c1ccc(C)cc1	1	-2	-3	0	2
C/C(=N\NC(=O)CNC(=O)c1ccc2c(c1)OCCO2)c1ccco1	0	7	x	-1	0
C[C@@H]1CN([C@H](C)CO)C(=O)c2cc(N(C)C)ccc2O[C@@H]1CN(C)Cc1ccc(C(=O)Nc2ccccc2N)cc1	x	x	220*[16.7 µM]	x	x
COC(=O)C1C(O)=C(C=Nc2cccc3ccccc23)C(=O)CC1(C)C (configuration not stated)	1	60*	x	-1	-2
Cc1ccc(CC(=O)Nc2ccc(S(=O)(=O)Nc3ncccn3)cc2)cc1	-1	3	-1	0	-2
Cc1cc(NC(=O)CSc2nc3c(sc4ccccc43)c(=O)n2CCCN2CCOCC2)n[nH]1	-1	2	178*	-1	-2
Cc1cc([N+](=O)[O-])nn1CC(=O)N/N=C/c1ccccc1O	1	10	-5	3	-1
O=C(C[C@H]1CC[C@@H]2[C@H](COC[C@H](O)CN2C(=O)c2ccccn2)O1)NC1CCC1	x	x	22[16.7 µM]	x	x
C[C@@H]1CCCCO[C@H](CN(C)CC2CCCCC2)[C@H](C)CN([C@@H](C)CO)C(=O)c2cc(NS(=O)(=O)c3ccc(Cl)cc3)ccc2O1	x	x	-25[16.7 µM]	x	x
C[C@H](CO)N1C[C@H](C)[C@@H](CN(C)Cc2ccc(Cl)c(Cl)c2)Oc2c(NC(=O)C3CC3)cccc2C1=O	2	-6	114*[16.7 µM]	-11	0
NC(=O)COC(=O)c1ccc(NS(=O)(=O)c2ccc3c(c2)OCCO3)cc1	0	76*	10	-1	-1
COc1ccc(C2=CSC3=C(C(=O)c4cccc(S(=O)(=O)N(C)C)c4)CCN23)cc1	0	96*	-1	0	x
CCOC(=O)c1sc(-c2ccc(Cl)cc2Cl)nc1O	1	49*	x	-4	0
CCCNC(=O)N(C)C[C@@H]1Oc2cc(C#CCC(C)C)ccc2S(=O)(=O)N([C@@H](C)CO)C[C@H]1C	x	x	21[16.7 µM]	x	x
CCn1nc(C(=O)OCC(=O)c2c[nH]c3ccccc23)c2ccccc2c1=O	2	x	x	-5	-2
Cc1cc(OCC(=O)Nc2nnc(C3CC3)s2)ccc1C(C)C	-4	45*	x	-1	0
O=[N+]([O-])c1cc(S(=O)(=O)Nc2ccc(Cl)cc2)ccc1N/N=C/c1ccncc1	0	-2	279*	-3	-1
O=C(COc1ccc(Cl)cc1)c1ccc(O)cc1O	-1	55*	-17	-2	-3
SMILES	LANA DNA inh	CAL PDZ FP-1	miR-122 sensor	Keap1 Nrf2 FP	CAL PDZ FP-2
Cc1ccnn1CC(=O)N/N=C/c1ccc([N+](=O)[O-])s1	1	87*	x	3	-1
CC1CCN(C2=NC(=O)/C(=C/c3cccc(O)c3)S2)CC1	-1	3	-6	-1	-1
COc1cccc(C(=O)C2CCCN(C(=O)c3ccccn3)C2)c1 (configuration not stated)	-2	73*	0	2	1
CN(C)S(=O)(=O)c1cccc(COC(=O)c2ccc(Cl)cc2O)c1	2	4	x	-3	0
Cc1ccc(NC(=O)CN(C)CC(=O)NC2CCCc3ccccc32)cc1 (configuration not stated)	0	-4	-4	1	-2
O=S(=O)(NCC1CCCO1)c1ccc(Cl)c(C(F)(F)F)c1 (configuration not stated)	0	x	155*	2	-2
O=S(=O)(NCCc1ccncc1)c1ccc(F)cc1	-1	8	x	-7	1
CCOC(=O)N1CCC(N2C(=O)c3ccccc3C2Nc2ccc(S(=O)(=O)N(CC)CC)cc2)CC1 (configuration not stated)	-2	67*	x	2	-1
COC(=O)C[C@@H]1C[C@H]2c3cc(NC(=O)Nc4ccc(C(F)(F)F)cc4)ccc3O[C@H]2[C@H](CO)O1	x	x	-1[16.7 µM]	x	x
O=C(Nc1sc2c(c1C(=O)O)CCC2)c1ccco1	2	-1	123*	-7	0
Cc1onc(-c2c(Cl)cccc2Cl)c1C(=O)N1CCN(c2ncccn2)CC1	0	51*	x	-2	1
CSc1nc(-c2ccccc2)[nH]c(=S)c1C(C)=O	0	0	9	-2	-1
Cc1ccccc1NC(=O)Cn1nnc(C(=O)NCc2ccco2)c1N	0	-3	36	-3	-4
CCC(=NCCc1ccccc1)C1=C(O)CCC1=O	0	64*	4	-1	-1
CN(Cc1nccn1C)C(=O)c1cc(COc2ccc3ncccc3c2)on1	0	42*	x	-2	25
C[C@H](O)C#Cc1cnc2c(c1)C(=O)N([C@@H](C)CO)C[C@H](C)[C@H](CN(C)C(=O)Cc1ccccn1)O2	x	x	-4[16.7 µM]	x	x
Oc1c(Br)cc(/C=N/n2c(-c3ccccc3)n[nH]c2=S)cc1Br	-7	-1	7	-3	1
CCOC(=O)C1(Cc2ccccc2)CCCN(C(=O)c2cn[nH]c2)C1 (configuration not stated)	0	-3	1	-9	0
O=C(Nc1nccs1)c1ccc2ccccc2n1	2	35*	1	-3	-2
CCOC(=O)c1ccc(-n2c(C)nc3c(cnn3-c3ccccc3Cl)c2=O)cc1	-2	78*	-4	3	1
CCOC(=O)C1(Cc2ccccc2)CCCN(C(=O)c2ccc(-n3ccnc3)cc2)C1 (configuration not stated)	-1	38*	-10	-1	-2
COc1cc(C(=O)NCCNC(=O)C2CCCNC2=O)cc(OC)c1OC (configuration not stated)	2	40*	x	1	0
CO[C@@H]1CN(C)C(=O)c2ccc(NC(=O)c3ccccc3)cc2OC[C@@H](C)N(C(C)=O)C[C@H]1C	x	x	4[16.7 µM]	x	x
CC(=O)N1c2ccc(S(=O)(=O)NCC3CCC(C(=O)NCc4ccc(C)cc4)CC3)cc2CC1C (configuration not stated)	1	x	x	0	-1
COc1cccc(-c2cnc3c(c2)C(=O)N([C@@H](C)CO)C[C@@H](C)[C@@H](CN(C)C(=O)CN(C)C)O3)c1	x	x	3[16.7 µM]	x	x
O=c1c(O)cccc2cc(O)c(O)c(O)c12	82*	8	-12	-5	1
